# From ChEMBL document CHEMBL3407436, “Design and development of novel Mycobacterium tuberculosis L-alanine dehydrogenase inhibitors” (Eur J Med Chem, 2015)
# Assays:
# [1] = Cytotoxicity against mouse RAW264.7 cells at 50 uM after 48 hrs by MTT assay; format: cell-based; conditions: read-out: INH
# How it was run: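 RAW 264.7 cells grown in RPMI with 10% FBS plus penicillin/streptomycin to 80-90% confluency, seeded ~5,000 cells/well on poly-L-lysine plates, 24 h at 37°C, 5% CO₂. Compounds at 50 µM for 48 h; MTT (0.5 mg/ml) added for 3 h at 37°C; formazan read at 595 nm.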
# [2] = Inhibition of Mycobacterium tuberculosis AlaDH using L-alanine as substrate after 20 mins by spectrophotometry
# How it was run: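 125 mM glycine-KOH buffer pH 10.2, 1 mM NAD⁺, 50 mM L-alanine, enzyme at a level set by range finding; 20 min at 37°C. NADH formation from oxidative deamination monitored continuously at 340 nm. Compounds tested at 25 to 0.5 µM; background measured without enzyme. IC₅₀ by software analysis.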
# [3] = test system: Mycobacterium tuberculosis; assay: Antimycobacterial activity against dormant Mycobacterium tuberculosis H37Rv model assessed as log reduction at 10 ug/ml incubated for 7 days measured after 28 days in presence of nutrient deprived condition; format: functional
# How it was run: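 H37Rv grown in 7H9/OADC, pelleted, washed twice and resuspended in PBS in sealed bottles, starved 6 weeks at 37°C. Treated at 10 µg/ml for 7 days. Suspensions diluted 10-fold to 10^-6 in 7H9/OADC and plated in triplicate; 37°C for 28 days without agitation. Wells with visible growth scored positive, MPN calculated statistically.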
# [4] = test system: Mycobacterium tuberculosis; assay: Antimycobacterial activity against Mycobacterium tuberculosis H37Rv ATCC 27294 after 28 days by agar dilution method; format: functional; conditions: H37Rv ATCC 27294, 672 h
# How it was run: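 Two-fold serial dilutions incorporated into Middlebrook 7H11 agar with OADC, final 50 to 0.78 µg/mL. Inoculum from fresh 7H11 slants adjusted to 1 mg/mL wet weight in 0.05% Tween 80 saline, diluted 10^-2 (~10⁷ cfu/mL). 5 µL spotted per tube; 37 °C, read after 28 days. MIC = lowest concentration completely inhibiting growth; duplicates.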
# [5] = test system: Mycobacterium tuberculosis; assay: Binding affinity to Mycobacterium tuberculosis AlaDH assessed as protein-ligand stabilization by measuring shift in melting temperature by differential scanning fluorimetry
# How it was run: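 Thermal shift assay on MTB L-AlaDH with Sypro Orange dye in a real-time PCR instrument. Samples equilibrated at 25°C for 3 min, then heated to 95°C in 0.1°C steps with fluorescence read at each step. Tm of protein-ligand complex compared with native protein Tm.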
Structure (SMILES),"cytotoxicity at 48 h, 50 µM [1] [%]",IC50 ([2]; read-out: IC50) [µM],FC [3],MIC [4] [µM],IC50 [2],ΔTm [5] [°C]
CN1CCc2c(sc(NC(=O)c3ccc(OCc4ccccc4)cc3)c2C(N)=O)C1,37.6,1.22,2,15.3,,
N=C1S/C(=C\c2ccc(OCc3ccccc3)cc2)C(=O)N1c1ccccn1,37.2,2.12,2,8.06,,
CC[C@@H](CO)NCCN[C@@H](CC)CO [ETHAMBUTOL],,,,7.64,Not Active,
Cc1c(Cl)cccc1N1C(=N)S/C(=C\c2ccc(OCc3ccccc3)cc2)C1=O,59.7,13,,14.4,,
N=C1S/C(=C\c2ccc(OCc3ccccc3)cc2)C(=O)N1c1ncccn1,26.6,7.52,,4.02,,
Cc1cccc(N2C(=N)S/C(=C\c3ccc(OCc4ccccc4)cc3)C2=O)n1,25.1,9.44,,1.94,,
CC(C)(C)OC(=O)N1CCc2c(sc(NC(=O)c3ccc(Oc4ccccc4)cc3)c2C(N)=O)C1,26.9,1.12,2,6.33,,
N=C1S/C(=C\c2ccc(OCc3ccccc3)cc2)C(=O)N1c1ccccc1,37.9,2.27,,16.2,,
N=C1S/C(=C\c2ccc(OCc3ccccc3)cc2)C(=O)N1c1cccc([N+](=O)[O-])c1,52.9,5.56,,14.5,,
NC(=O)c1c(NC(=O)c2ccc(Oc3ccccc3)cc2)sc2c1CCN(Cc1ccccc1)C2,23.6,0.78,2,3.58,,
NC(=O)c1c(NC(=O)c2ccc(OCc3ccccc3)cc2)sc2c1CCN(Cc1ccccc1)C2,24,0.81,2,12.6,,
CC(C)(C)OC(=O)N1CCc2c(sc(NC(=O)c3ccc(Cl)cc3)c2C(N)=O)C1,37.3,0.58,,1.79,,1.8
CC(=O)N1CCc2c(sc(NC(=O)c3ccc(OCc4ccccc4)cc3)c2C(N)=O)C1,11.6,0.63,2,1.56,,
N=C1S/C(=C\c2ccc(OCc3ccccc3)cc2)C(=O)N1c1ccc(Cl)cc1,16.4,7.01,,7.42,,
NC(=O)c1c(NC(=O)c2ccc(Cl)cc2)sc2c1CCN(Cc1ccccc1)C2,11.1,1.14,2,3.67,,
CCc1nc(Nc2ccccc2)c2c3c(sc2n1)CCCC3,,15.1,,,,
N=C1S/C(=C\c2ccc(OCc3ccccc3)cc2)C(=O)N1c1ncc([N+](=O)[O-])s1,,6.77,,,,
NNC(=O)c1ccncc1 [ISONIAZID],,,1.2,0.72,Not Active,
N=C1S/C(=C\c2ccc(OCc3ccccc3)cc2)C(=O)N1c1ccccc1[N+](=O)[O-],24.4,15,2,58,,
CC(=O)N1CCc2c(sc(NC(=O)c3ccc(Cl)cc3)c2C(N)=O)C1,38.4,0.64,,4.13,,1.7

Structure (SMILES),"cytotoxicity at 48 h, 50 µM [1] [%]",IC50 ([2]; read-out: IC50) [µM],FC [3],MIC [4] [µM],IC50 [2],ΔTm [5] [°C]
N=C1S/C(=C\c2ccc(OCc3ccccc3)cc2)C(=O)N1c1ccc(F)cc1,10.5,8.55,2,7.72,,
Cc1cccc(C)c1N1C(=N)S/C(=C\c2ccc(OCc3ccccc3)cc2)C1=O,38.7,1.74,2,60.4,,1.4
CO[C@H]1/C=C/O[C@@]2(C)Oc3c(C)c(O)c4c(O)c(c(/C=N/N5CCN(C)CC5)c(O)c4c3C2=O)NC(=O)/C(C)=C\C=C\[C@H](C)[C@H](O)[C@@H](C)[C@@H](O)[C@@H](C)[C@H](OC(C)=O)[C@@H]1C [RIFAMPIN],,,2,0.15,Not Active,
CC(=O)N1CCc2c(sc(NC(=O)C3CC3)c2C(N)=O)C1,,20.1,,,,
N=C1S/C(=C\c2ccc(OCc3ccccc3)cc2)C(=O)N1c1ccc(Cl)cc1Cl,13.8,3.49,2,13.8,,
N=C1S/C(=C\c2ccc(OCc3ccccc3)cc2)C(=O)N1c1ccc([N+](=O)[O-])cc1,17.3,6.16,,7.23,,
Cc1ccc(C)c(N2C(=N)S/C(=C\c3ccc(OCc4ccccc4)cc3)C2=O)c1,45.8,1.34,2,15.1,,4.6
Cc1ccc(N2C(=N)S/C(=C\c3ccc(OCc4ccccc4)cc3)C2=O)c(C)c1,36.8,6.08,,1.88,,
N=C1S/C(=C\c2ccc(OCc3ccccc3)cc2)C(=O)N1c1ccc(Br)cc1,7.83,22.3,,3.35,,
N#C/C(=C\c1cccs1)c1nc2cc([N+](=O)[O-])ccc2[nH]1,,21.3,,,,
CN1CCc2c(sc(NC(=O)c3ccc(Oc4ccccc4)cc3)c2C(N)=O)C1,58.9,0.73,2,1.85,,
NC(=O)c1c(NC(=O)c2ccc(Oc3ccccc3)cc2)sc2c1CCN(C(=O)c1ccccc1)C2,4.71,1.11,2,3.47,,
COc1c(N2C[C@@H]3CCCN[C@@H]3C2)c(F)cc2c(=O)c(C(=O)O)cn(C3CC3)c12 [MOXIFLOXACIN],,,2.5,1.24,Not Active,
NC(=O)c1c(NC(=O)c2ccc(Cl)cc2)sc2c1CCN(C(=O)c1ccccc1)C2,42.5,1.5,2,28.5,,
COc1ccc(NC(=O)N2CCc3c(sc(NC(=O)c4ccc([N+](=O)[O-])s4)c3C(N)=O)C2)cc1,,8.17,,,,
CC(=O)N1CCc2c(sc(NC(=O)c3ccc(Oc4ccccc4)cc3)c2C(N)=O)C1,32.9,0.66,,6.11,,
CN1CCc2c(sc(NC(=O)c3ccc(Cl)cc3)c2C(N)=O)C1,38.5,0.67,2,8.95,,
NC(=O)c1c(NC(=O)c2ccc(OCc3ccccc3)cc2)sc2c1CCN(C(=O)c1ccccc1)C2,13.7,0.8,2,12.9,,
CC(C)(C)OC(=O)N1CCc2c(sc(NC(=O)c3ccc(OCc4ccccc4)cc3)c2C(N)=O)C1,52.1,0.64,2,1.53,,
